Measured values from ChEMBL document CHEMBL1687785, “ampG gene of Pseudomonas aeruginosa and its role in β-lactamase expression” (2010).
Values after ≈ are worked out from the molar mass of the structure shown.

Legend:
Assay type in all cases: functional
[1] = system: Pseudomonas aeruginosa; test: Antimicrobial activity against ampGh1 deficient Pseudomonas aeruginosa PAO1 after 16 to 20 hrs by broth microdilution method in presence of 120 uM carbonyl cyanide m-chlorophenyl-hydrazone
Summary of the method: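 Serial 2-fold dilutions of β-lactam in Mueller-Hinton broth with CCCP added from a 10 mM DMSO stock to 120 μM final; inoculum about 10^4 cells from cultures grown to OD600 0.5; MIC taken as lowest concentration preventing growth after 16 to 20 h at 37°C; triplicate.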

[2] = system: Pseudomonas aeruginosa; test: Antimicrobial activity against ampG deficient Pseudomonas aeruginosa PAO1 harboring pZY0901 conferring resistance to gentamycin after 16 to 20 hrs by broth microdilution method
Summary of the method: (§1)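 CLSI broth microdilution in Mueller-Hinton broth, serial 2-fold antibiotic dilutions. Inoculum about 10^4 cells per well, taken from starter cultures grown to OD600 0.5. MIC was the lowest antibiotic concentration preventing growth after 16 to 20 h at 37°C. Each MIC was determined in triplicate.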

[3] = system: Pseudomonas aeruginosa; test: Antimicrobial activity against ampG deficient Pseudomonas aeruginosa PAO1 harboring pZY0908 conferring resistance to gentamycin after 16 to 20 hrs by broth microdilution method; summary of the method: as §1
[4] = system: Pseudomonas aeruginosa; test: Antimicrobial activity against ampGh1 deficient Pseudomonas aeruginosa PAK after 16 to 20 hrs by broth microdilution method; summary of the method: as §1
[5] = system: Pseudomonas aeruginosa; test: Antimicrobial activity against ampD, ampDh2, ampDh3 and ampG deficient Pseudomonas aeruginosa PAO1 after 16 to 20 hrs by broth microdilution method in presence of 120 uM carbonyl cyanide m-chlorophenyl-hydrazone
Summary of the method: (§2)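 CLSI broth microdilution in Mueller-Hinton broth with serial antibiotic dilutions. CCCP was added from a 10 mM DMSO stock to 120 μM final, then the bacterial culture was added as inoculum (about 10^4 cells from OD600 0.5 starter cultures). MIC was the lowest concentration preventing growth after 16 to 20 h at 37°C, run in triplicate.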

[6] = system: Pseudomonas aeruginosa; test: Antimicrobial activity against Pseudomonas aeruginosa isolate 14 obtained from cystic fibrosis patients after 16 to 20 hrs by broth microdilution method
Summary of the method: (§3)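 CLSI broth microdilution: 2-fold serial antibiotic dilutions in Mueller-Hinton broth, inoculated with about 10^4 cells per 100 μl from starter cultures grown to OD600 0.5. MIC is the lowest concentration preventing growth after 16-20 h at 37°C. Triplicate.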

[7] = system: Pseudomonas aeruginosa; test: Antimicrobial activity against ampD, ampDh2, ampDh3 and ampG deficient Pseudomonas aeruginosa PAO1 harboring pUCP24 conferring resistance to gentamycin after 16 to 20 hrs by broth microdilution method in presence of 120 uM carbonyl cyanide m-chlorophenyl-hydrazone; summary of the method: as §2
[8] = system: Escherichia coli; test: Antimicrobial activity against kanamycin resistant Escherichia coli SNO301-1 harboring pEC1C carrying ampC, ampR from Enterobacter cloacae after 16 to 20 hrs by broth microdilution method
Summary of the method: (§4)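 CLSI broth microdilution: serial 2-fold β-lactam dilutions in Mueller-Hinton broth, inoculum about 10^4 cells from starter cultures at OD600 0.5; MIC read as lowest concentration preventing growth after 16 to 20 h at 37°C; triplicate determinations.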

[9] = system: Pseudomonas aeruginosa; test: Antimicrobial activity against ampG deficient Pseudomonas aeruginosa PAO1 harboring pUCP24 conferring resistance to gentamycin after 16 to 20 hrs by broth microdilution method; summary of the method: as §1
[10] = system: Escherichia coli; test: Antimicrobial activity against tetracycline resistant Escherichia coli SNO301-1 harboring pEC1C carrying ampC, ampR from Enterobacter cloacae after 16 to 20 hrs by broth microdilution method; summary of the method: as §4
[11] = system: Pseudomonas aeruginosa; test: Antimicrobial activity against Pseudomonas aeruginosa isolate 16 obtained from cystic fibrosis patients after 16 to 20 hrs by broth microdilution method; summary of the method: as §3
[12] = system: Pseudomonas aeruginosa; test: Antimicrobial activity against Pseudomonas aeruginosa isolate 3 obtained from cystic fibrosis patients after 16 to 20 hrs by broth microdilution method; summary of the method: as §1
[13] = system: Pseudomonas aeruginosa; test: Antimicrobial activity against ampG deficient Pseudomonas aeruginosa PAO1 after 16 to 20 hrs by broth microdilution method in presence of 120 uM carbonyl cyanide m-chlorophenyl-hydrazone; summary of the method: as §2
[14] = system: Pseudomonas aeruginosa; test: Antimicrobial activity against Pseudomonas aeruginosa isolate 12 obtained from cystic fibrosis patients after 16 to 20 hrs by broth microdilution method; summary of the method: as §3
[15] = system: Pseudomonas aeruginosa; test: Antimicrobial activity against Pseudomonas aeruginosa isolate 10 obtained from cystic fibrosis patients after 16 to 20 hrs by broth microdilution method; summary of the method: as §3
[16] = system: Pseudomonas aeruginosa; test: Antimicrobial activity against Pseudomonas aeruginosa isolate 8 obtained from cystic fibrosis patients after 16 to 20 hrs by broth microdilution method in presence of 120 uM carbonyl cyanide m-chlorophenyl-hydrazone; summary of the method: as §2
[17] = system: Pseudomonas aeruginosa; test: Antimicrobial activity against ampG, ampGh1 deficient Pseudomonas aeruginosa PAK after 16 to 20 hrs by broth microdilution method in presence of 120 uM carbonyl cyanide m-chlorophenyl-hydrazone; summary of the method: as §2
[18] = system: Pseudomonas aeruginosa; test: Antimicrobial activity against Pseudomonas aeruginosa isolate 13 obtained from cystic fibrosis patients after 16 to 20 hrs by broth microdilution method in presence of 120 uM carbonyl cyanide m-chlorophenyl-hydrazone
Summary of the method: (§5)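 CLSI broth microdilution in Mueller-Hinton broth with CCCP added from a 10 mM DMSO stock to 120 μM final, alongside 2-fold serial antibiotic dilutions. Inoculum from starter cultures grown to OD600 0.5. MIC is the lowest concentration preventing growth after 16-20 h at 37°C. Triplicate.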

[19] = system: Pseudomonas aeruginosa; test: Antimicrobial activity against Pseudomonas aeruginosa isolate 16 obtained from cystic fibrosis patients after 16 to 20 hrs by broth microdilution method in presence of 120 uM carbonyl cyanide m-chlorophenyl-hydrazone; summary of the method: as §5
[20] = system: Pseudomonas aeruginosa; test: Antimicrobial activity against Pseudomonas aeruginosa isolate 9 obtained from cystic fibrosis patients after 16 to 20 hrs by broth microdilution method; summary of the method: as §1
[21] = system: Pseudomonas aeruginosa; test: Antimicrobial activity against Pseudomonas aeruginosa isolate 14 obtained from cystic fibrosis patients after 16 to 20 hrs by broth microdilution method in presence of 120 uM carbonyl cyanide m-chlorophenyl-hydrazone; summary of the method: as §5
[22] = system: Pseudomonas aeruginosa; test: Antimicrobial activity against ampG deficient Pseudomonas aeruginosa PAK harboring pUCP24 conferring resistance to gentamycin after 16 to 20 hrs by broth microdilution method; summary of the method: as §1
[23] = system: Pseudomonas aeruginosa; test: Antimicrobial activity against Pseudomonas aeruginosa PAK after 16 to 20 hrs by broth microdilution method in presence of 120 uM carbonyl cyanide m-chlorophenyl-hydrazone; summary of the method: as §5
[24] = system: Pseudomonas aeruginosa; test: Antimicrobial activity against Pseudomonas aeruginosa isolate 13 obtained from cystic fibrosis patients after 16 to 20 hrs by broth microdilution method; summary of the method: as §3
[25] = system: Pseudomonas aeruginosa; test: Antimicrobial activity against Pseudomonas aeruginosa isolate 1 obtained from cystic fibrosis patients after 16 to 20 hrs by broth microdilution method in presence of 120 uM carbonyl cyanide m-chlorophenyl-hydrazone; summary of the method: as §5
[26] = system: Pseudomonas aeruginosa; test: Antimicrobial activity against ampG deficient Pseudomonas aeruginosa PAO1 harboring pZY0901 conferring resistance to gentamycin after 16 to 20 hrs by broth microdilution method in presence of 120 uM carbonyl cyanide m-chlorophenyl-hydrazone; summary of the method: as §2
[27] = system: Pseudomonas aeruginosa; test: Antimicrobial activity against Pseudomonas aeruginosa isolate 17 obtained from cystic fibrosis patients after 16 to 20 hrs by broth microdilution method; summary of the method: as §1
[28] = system: Pseudomonas aeruginosa; test: Antimicrobial activity against Pseudomonas aeruginosa isolate 5 obtained from cystic fibrosis patients after 16 to 20 hrs by broth microdilution method; summary of the method: as §1
[29] = system: Pseudomonas aeruginosa; test: Antimicrobial activity against ampD, […], ampDh2 deficient Pseudomonas aeruginosa PAO1 after 16 to 20 hrs by broth microdilution method; summary of the method: as §1
[30] = system: Pseudomonas aeruginosa; test: Antimicrobial activity against Pseudomonas aeruginosa isolate 7 obtained from cystic fibrosis patients after 16 to 20 hrs by broth microdilution method; summary of the method: as §1
[31] = system: Pseudomonas aeruginosa; test: Antimicrobial activity against Pseudomonas aeruginosa isolate 3 obtained from cystic fibrosis patients after 16 to 20 hrs by broth microdilution method in presence of 120 uM carbonyl cyanide m-chlorophenyl-hydrazone; summary of the method: as §2

CC1(C)S[C@@H]2[C@H](NC(=O)[C@H](N)c3ccccc3)C(=O)N2[C@H]1C(=O)O [AMPICILLIN]
MIC [1]: 256 µg/mL | MIC [2]: 1020 µg/mL (≈ 2930 µM) | MIC [3]: 32 µg/mL (≈ 91.6 µM) | MIC [4]: 512 µg/mL (≈ 1470 µM) | MIC [5]: 16 µg/mL | MIC [6]: 512 µg/mL (≈ 1470 µM) | MIC [7]: 16 µg/mL | MIC [8]: 1020 µg/mL (≈ 2930 µM) | MIC [9]: 32 µg/mL (≈ 91.6 µM) | MIC [10]: 16 µg/mL (≈ 45.8 µM) | MIC [11]: 16 µg/mL (≈ 45.8 µM) | MIC [12]: 64 µg/mL (≈ 183 µM) | MIC [13]: 32 µg/mL | MIC [14]: > 1020 µg/mL | MIC [15]: > 1020 µg/mL | MIC [16]: 8 µg/mL | MIC [17]: 32 µg/mL | MIC [18]: 8 µg/mL | MIC [19]: 8 µg/mL | MIC [20]: 512 µg/mL (≈ 1470 µM) | MIC [21]: 8 µg/mL | MIC [22]: 32 µg/mL (≈ 91.6 µM) | MIC [23]: 256 µg/mL | MIC [24]: > 1020 µg/mL | MIC [25]: 512 µg/mL | MIC [26]: 512 µg/mL | MIC [27]: 512 µg/mL (≈ 1470 µM) | MIC [28]: 512 µg/mL (≈ 1470 µM) | MIC [29]: 1020 µg/mL (≈ 2930 µM) | MIC [30]: 256 µg/mL (≈ 733 µM) | MIC [31]: 64 µg/mL
